Test results taken from ChEMBL document CHEMBL4138314, “Synthesis and Evaluation of N-Phenyl-3-sulfamoyl-benzamide Derivatives as Capsid Assembly Modulators Inhibiting Hepatitis B Virus (HBV)” (J Med Chem, 2018).
Converted amounts (≈) assume the structure as drawn. The source made the active and inactive calls. No cut-off for these calls is given here.

How the values were obtained:
[1] = tested on: Hepatitis B virus; assay: Induction of HBV capsid core protein CP149 aggregation assessed as ratio between area under the curve for observed amount of core dimer and area under the curve for aggregated core protein at 20 uM after 24 hrs by size exclusion chromatographic analysis
Summary of the method: (§1)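 Recombinant HBV core assembly domain (aa 1–149, Cp149) was incubated with compound at 20 µM for 24 h, with a no-compound control run in parallel. Size exclusion chromatography gave the ratio of Cp149 dimer AUC to aggregated Cp149 AUC.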

[2] = tested on: Hepatitis B virus; assay: Induction of HBV capsid core protein CP149 aggregation assessed as large aberrant structure formation at 20 uM after 24 hrs by size exclusion chromatographic analysis; summary of the method: as §1
[3] = Drug metabolism in mouse liver microsomes at 1 uM after 15 mins by LC-MS/MS analysis; assay type: ADME, microsome; settings: read-out: Drug metabolism
Summary of the method: (§2)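 Compound incubated 15 min with human or mouse liver microsomes; stability expressed as percent turnover (metabolised) at 15 min.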

[4] = Drug metabolism in human liver microsomes at 1 uM after 15 mins by LC-MS/MS analysis; assay type: ADME, microsome; settings: read-out: Drug metabolism; summary of the method: as §2
[5] = tested on: HBV genotype D; assay: Antiviral activity against HBV genotype D infected in human HepG2.2.15 cells assessed as inhibition of viral DNA level treated twice for 3 days measured after 6 days by real time PCR; assay type: functional, organism-based; settings: for EC50: Hepatitis B virus; for Activity: hepatitis B virus genotype D
[6] = Kinetic solubility of the compound at pH 7.4 after 4 hrs by UPLC-UV analysis; assay type: physicochemical; settings: buffer, read-out: Kinetic_solubility
[7] = molecular target: Core antigen (Hepatitis B virus) (UniProt Q03732); assay: Induction of HBV Maleimidyl BoDIPY-FL-labeled capsid Cp*150 mutant aggregation incubated for 30 mins measured every 10 secs for 30 mins by fluorescence quenching assay
[8] = Cytotoxicity against human HepG2 cells after 6 days by resazurin assay; assay type: cell-based
[9] = Cytotoxicity against human HepG2 cells after 4 days by resazurin assay; assay type: cell-based
[10] = tested on: Hepatitis B virus; assay: Antiviral activity against Hepatitis B virus infected in human HepG2.117 cells assessed as inhibition of viral DNA level after 3 days by real time PCR; assay type: functional, organism-based; settings: HepG2.117, 72 h
[11] = (§3) Cytotoxicity against human HepG2 cells after 4 to 6 days by resazurin assay; assay type: cell-based; settings: HepG2 cells
[12] = tested on: HepG2; assay: as §3; assay type: cell-based; settings: hepg2
[13] = molecular target: 5-hydroxytryptamine receptor 2B (Homo sapiens, UniProt P41595); assay: Antagonist activity at 5-HT2B (unknown origin); assay type: functional
Summary of the method: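 Receptor/ion channel/transporter panel of 80 targets screened at 10 µM, giving percent effect at 5-HT2B; follow-up 5-HT2B functional testing in agonist and antagonist modes, with antagonist IC50 determined.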

[14] = Drug metabolism in human primary hepatocytes assessed as cleavage of N-phenylamide; assay type: ADME, cell-based, Hepatocyte
Summary of the method: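 Compound incubated with primary hepatocytes and checked for cleavage of the N-phenylamide bond.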

Sequence of Core antigen (Hepatitis B virus) (Q03732 as listed by the source): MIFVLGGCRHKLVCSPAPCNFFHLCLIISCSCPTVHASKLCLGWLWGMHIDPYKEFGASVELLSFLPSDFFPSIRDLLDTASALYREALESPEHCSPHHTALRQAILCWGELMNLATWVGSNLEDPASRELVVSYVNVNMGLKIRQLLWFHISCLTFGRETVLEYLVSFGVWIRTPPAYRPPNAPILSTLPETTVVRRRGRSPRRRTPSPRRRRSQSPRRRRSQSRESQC
Sequence of 5-hydroxytryptamine receptor 2B (P41595 whole entry): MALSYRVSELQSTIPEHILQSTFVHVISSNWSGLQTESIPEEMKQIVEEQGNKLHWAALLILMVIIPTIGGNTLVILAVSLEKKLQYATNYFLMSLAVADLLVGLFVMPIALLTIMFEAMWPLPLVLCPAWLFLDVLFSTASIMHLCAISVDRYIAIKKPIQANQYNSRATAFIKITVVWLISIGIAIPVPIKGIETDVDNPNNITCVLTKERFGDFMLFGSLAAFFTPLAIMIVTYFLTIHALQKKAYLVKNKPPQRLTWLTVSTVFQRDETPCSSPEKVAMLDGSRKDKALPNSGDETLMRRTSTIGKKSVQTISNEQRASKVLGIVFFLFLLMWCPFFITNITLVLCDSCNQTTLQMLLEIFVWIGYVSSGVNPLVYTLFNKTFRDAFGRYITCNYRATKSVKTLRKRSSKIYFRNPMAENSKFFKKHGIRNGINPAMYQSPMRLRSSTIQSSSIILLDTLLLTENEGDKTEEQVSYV

| Compound | Ratio [1] | Activity [2] | metabolised at 0.25 h, 1 µM [3] [%] | metabolised at 0.25 h, 1 µM [4] [%] | EC50 [5] [µM] | Activity [5] | solubility kinetic at 4 h [6] [µM] | Activity [7] | CC50 at 144 h [8] [µM] | CC50 at 96 h [9] [µM] | EC50 [10] [µM] | CC50 [11] [µM] | EC20 [12] [µM] | IC50 [13] [µM] | Drug metabolism [14] |
| --- | --- | --- | --- | --- | --- | --- | --- | --- | --- | --- | --- | --- | --- | --- | --- |
| O=C(Nc1ccc(F)cc1)c1ccc(Cl)c(S(=O)(=O)N2CCCCCC2)c1 | 0.01 | inactive | 100 | 98 | 0.66 | Dose-dependent effect | 1 (≈ 0.411 µg/mL) | Active | 17 | – | – | – | – | – | – |
| O=C(Nc1nccs1)c1cc(S(=O)(=O)NC2CCCCC2)ccc1F | 9.7 | – | 100 | 85 | 29.3 | – | > 100 | inactive | – | > 25 | > 25 | – | – | – | – |
| CCc1cc(NC(=O)c2cccc(S(=O)(=O)NC(C)C)c2)ccc1F | – | – | 88 | 31 | 0.31 | – | 15 (≈ 5.47 µg/mL) | – | – | – | 2.59 | 28.5 | – | – | – |
| O=C(Nc1ccccc1)c1ccc(F)c(S(=O)(=O)NC2CCCCC2)c1 | – | – | – | 100 | 2.23 | Dose-dependent effect | – | – | 16.4 | – | – | – | – | – | – |
| CC(C)NS(=O)(=O)c1cccc(C(=O)Nc2ccc(F)c(C(C)C)c2)c1 | – | – | 96 | 31 | 1.4 | – | 13 (≈ 4.92 µg/mL) | – | – | – | 2.79 | 29.8 | – | – | – |
| O=C(Nc1ccncc1)c1cc(S(=O)(=O)NC2CCCCC2)ccc1F | 6 | – | 75 | 68 | 5.3 | – | > 100 | inactive | – | > 25 | 16.3 | – | – | – | – |
| Cc1cc(NC(=O)c2cccc(S(=O)(=O)NC(C)C)c2)ccc1F | – | – | 80 | 26 | 0.07 | – | 41 (≈ 14.4 µg/mL) | Active | – | – | 0.15 | 47.5 | – | – | – |
| O=C(Nc1cccnc1)c1cc(S(=O)(=O)NC2CCCCC2)ccc1F | 9.8 | – | 99 | 57 | – | – | > 100 | inactive | – | > 25 | 24.8 | – | – | – | – |
| COc1cc(NC(=O)c2cccc(S(=O)(=O)N[C@H]3CCOC3)c2)ccc1F | – | – | 35 | 20 | 2.33 | – | > 100 | – | – | – | 2.66 | > 25 | – | – | – |
| O=C(Nc1ccccc1)c1cccc(S(=O)(=O)NC2CCCC2)c1 | 0.3 | inactive | 98 | 94 | 0.6 | Dose-dependent effect | 91 (≈ 31.3 µg/mL) | Active | 27.2 | – | – | – | – | – | – |
| CC(C)NS(=O)(=O)c1cccc(C(=O)Nc2ccc(F)c(F)c2)c1 | – | – | 60 | 18 | 0.21 | – | > 100 | Active | – | – | 0.4 | – | 1 | 0.23 | – |
| O=C(Nc1ccc(F)c(F)c1)c1cccc(S(=O)(=O)NC2CCCC2)c1 | – | – | 86 | 45 | 0.093 | – | 46 (≈ 17.5 µg/mL) | Active | – | > 25 | 0.36 | – | – | – | – |
| Cc1cc(NC(=O)c2cccc(S(=O)(=O)NC3(C)COC3)c2)ccc1F | – | – | 65 | 7 | 0.12 | – | > 100 | Active | – | – | 0.3 | 47.1 | – | – | Metabolite_Detected |
| Cc1cc(F)cc(NC(=O)c2cccc(S(=O)(=O)NC3CCCC3)c2)c1 | – | – | 100 | 74 | 0.11 | – | 11 (≈ 4.14 µg/mL) | Active | – | > 23 | 1.51 | – | – | – | – |
| CCN(CC)S(=O)(=O)c1ccc(Cl)c(C(=O)Nc2ccccc2)c1 | 0.7 | inactive | – | 80 | 1.04 | Dose-dependent effect | – | – | > 25 | – | – | – | – | – | – |
| O=C(Nc1ccc2ccccc2c1)c1cc(S(=O)(=O)NC2CCCCC2)ccc1F | 7.5 | – | 56 | 36 | 12.7 | – | < 0.2 | inactive | – | 13 | > 25 | – | – | – | – |

| Compound | Ratio [1] | Activity [2] | metabolised at 0.25 h, 1 µM [3] [%] | metabolised at 0.25 h, 1 µM [4] [%] | EC50 [5] [µM] | Activity [5] | solubility kinetic at 4 h [6] [µM] | Activity [7] | CC50 at 144 h [8] [µM] | CC50 at 96 h [9] [µM] | EC50 [10] [µM] | CC50 [11] [µM] | EC20 [12] [µM] | IC50 [13] [µM] | Drug metabolism [14] |
| --- | --- | --- | --- | --- | --- | --- | --- | --- | --- | --- | --- | --- | --- | --- | --- |
| N#Cc1cc(NC(=O)c2cccc(S(=O)(=O)N[C@H]3CCOC3)c2)ccc1F | – | – | 27 | 13 | 0.81 | – | > 100 | – | – | – | 0.98 | > 50 | – | – | – |
| O=C(Nc1ccc(F)cc1)c1cccc(C(=O)NC2CCCCC2)c1 | 6.4 | – | 93 | 56 | > 100 | – | < 0.4 | – | – | > 100 | > 25 | – | – | 0.09 | – |
| O=C(Nc1ccccc1)c1cc(S(=O)(=O)N2CCCCC2)c(Cl)cc1Cl | 0.2 | inactive | 100 | 99 | 0.5 | Dose-dependent effect | 2 (≈ 0.827 µg/mL) | Active | > 25 | – | – | – | – | – | – |
| Cc1cc(NC(=O)c2cccc(S(=O)(=O)NC3CCCC3)c2)ccc1F | 0.02 | – | 97 | 66 | 0.1 | – | 33 (≈ 12.4 µg/mL) | Active | – | 48.2 | 0.42 | – | – | – | – |
| Cc1c(F)ccc(NC(=O)c2cccc(S(=O)(=O)N[C@H]3CCOC3)c2)c1F | – | – | 66 | 25 | 0.29 | – | > 100 | – | – | – | 0.78 | > 25 | – | – | – |
| O=C(Nc1ccc(F)c(F)c1)c1cccc(S(=O)(=O)N[C@H]2CCOC2)c1 | – | – | 42 | 5 | 0.38 | – | > 100 | – | – | – | 0.51 | > 50 | – | – | – |
| CN1CCN(S(=O)(=O)c2cccc(C(=O)Nc3ccc(F)cc3)c2)CC1 | 6.3 | – | 84 | 53 | 26.5 | – | > 100 | Active | – | > 100 | 11.1 | – | – | – | – |
| Cc1c(F)ccc(NC(=O)c2cccc(S(=O)(=O)NC3(C)COC3)c2)c1C | – | – | 77 | 0 | 2.74 | – | > 100 | – | – | – | 1.65 | > 25 | – | – | – |
| CC(C)NS(=O)(=O)c1cccc(C(=O)Nc2ccc(F)c(C3CC3)c2)c1 | – | – | 61 | 27 | 0.32 | – | 31 (≈ 11.7 µg/mL) | – | – | – | 0.91 | 35.2 | – | – | – |
| Cc1cc(NC(=O)c2cccc(S(=O)(=O)N[C@H]3CCOC3)c2)c(F)cc1F | – | – | 69 | 17 | 2.22 | – | > 100 | – | – | – | 3.3 | > 25 | – | – | – |
| Cc1ccccc1NC(=O)c1cccc(S(=O)(=O)NC2CCCCC2)c1 | – | – | – | 86 | 4.18 | – | – | – | > 25 | – | – | – | – | – | – |
| Cc1cc(NC(=O)c2cccc(S(=O)(=O)NC3(C)COC3)c2)c(C)cc1F | – | – | 78 | 1 | 3.06 | – | > 100 | – | – | – | 1.91 | > 25 | – | – | – |
| O=C(Nc1cc(F)cc(F)c1)c1cccc(S(=O)(=O)NC2CCCC2)c1 | – | – | 100 | 79 | 0.28 | – | 28 (≈ 10.7 µg/mL) | Active | – | > 25 | 0.78 | – | – | – | – |
| Cc1c(NC(=O)c2cccc(S(=O)(=O)N[C@H]3CCOC3)c2)ccc(F)c1F | – | – | 68 | 37 | 3.63 | – | > 100 | – | – | – | 1.91 | > 25 | – | – | – |
| O=C(Nc1cccc2ccccc12)c1cc(S(=O)(=O)NC2CCCCC2)ccc1F | – | – | 100 | 94 | 15.6 | – | 12 (≈ 5.12 µg/mL) | inactive | – | > 25 | > 25 | – | – | – | – |
